This is a sample that favours compounds with a hit; in the whole collection about 3.6% have one here.
HCV NS3 hel inh: inhibitors of HCV NS3 helicase, primary screen, biochemical, Cy5 molecular beacon fluorescence. NS3 helicase DNA unwinding. 0.56% of 290,000 active. AID 1800, 2009. inhibition, % at 10.9 µM. Hepatitis C virus NS3 helicase;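 active means inhibition above the mean of all tested compounds plus 3 SD, set per campaign, cut at about 35% in these data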
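System: Hepatitis C virus NS3 helicase domain fragment enzyme | Reagent: Annealed dual-labelled DNA beacon duplex, ATP-started | Compound dosing: 10.9 µM single point, 0.8% DMSO | Incubation: 1 h reaction at 25 °C, ATP-initiated | Technique: Cy5 fluorescence | Evaluation: Percent inhibition from t60/t0 fluorescence ratio | Benchmarks: Low DMSO, high thioflavine S at 110 µM | Replication: Singlicate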
FGF22 binding: binders of human FGF22 protein, primary screen, FGF22 synaptogenesis inhibitor project, biophysical, thermal shift, single point | recombinant FGF22 thermal shift, SYPRO orange fluorescence; percent of sucrose octasulfate shift, DMSO zero | activity (Tm shift, normalised), % at 9.99 µM | 1.5% of 340,000 active | AID 651658, 2012;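 active means mean Tm shift, scaled 0 neutral to 100 positive control, at about 1.3% or above, every replicate too, limit read from the data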
Target sequence (Q9HCT0 whole entry, looked up): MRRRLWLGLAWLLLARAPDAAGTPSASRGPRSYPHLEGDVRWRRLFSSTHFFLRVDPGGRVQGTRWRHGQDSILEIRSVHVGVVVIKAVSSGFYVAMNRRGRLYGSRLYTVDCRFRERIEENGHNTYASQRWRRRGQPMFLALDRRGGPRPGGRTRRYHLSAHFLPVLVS
EBNA-1 inh: EBNA-1 DNA-binding inhibitors, primary screen, biochemical, fluorescence polarization | inhibition, % at 14.8 µM | 0.34% of 300,000 active | AID 1950, 2009; in the data active means inhibition above about 28%
ZTA DNA inh: blocks Epstein-Barr virus ZTA, an EBNA-1 counter-screen. 0.15% of 320,000 active. ZTA-DNA binding, fluorescence polarization. P03206. inhibition, % at 11 µM; in the data active means inhibition above about 33%
Target sequence (P03206 whole entry, looked up): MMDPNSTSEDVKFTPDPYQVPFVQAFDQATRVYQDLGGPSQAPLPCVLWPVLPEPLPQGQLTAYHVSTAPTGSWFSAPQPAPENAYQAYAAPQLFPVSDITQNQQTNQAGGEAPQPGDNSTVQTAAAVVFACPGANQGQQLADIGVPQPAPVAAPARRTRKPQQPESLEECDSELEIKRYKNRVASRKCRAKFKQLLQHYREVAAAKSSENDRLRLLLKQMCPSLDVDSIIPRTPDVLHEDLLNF
NR3A LBD binder: binders of NR3A ligand-binding domain, primary screen, biophysical, differential scanning fluorimetry, uHTS. NR3A LBD differential scanning fluorimetry, Tm shift; 0% = protein alone, 100% = glycine-bound protein. Tm shift relative to glycine control, % at 25 µM. 2.5% of 340,000 active;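 active means melting temperature shift of at least 10% of the positive control shift, at one fixed dose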
DNA FID counter: compounds displacing fluorescent DNA intercalator, primary screen, artefact control for HCV NS3 helicase inhibitor project, biochemical, FID fluorescence | 0.17% of 290,000 active | inhibition, % at 7.9 µM | DNA fluorescent intercalator displacement; in the data active means inhibition above about 37%;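 further: higher means more ethidium bromide displaced from hairpin DNA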
A number is an active result; i = inactive; nt = not tested or not shown.

SMILES	HCV NS3 hel inh	FGF22 binding	EBNA-1 inh	ZTA DNA inh	NR3A LBD binder	DNA FID counter
COCC(=O)Nc1cc(C)cn(Cc2ccc(F)cc2)c1=O	i	i	i	i	i	i
Cc1ccc(S(=O)(=O)N2[C@@H](c3ccc(F)cc3)C(C(=O)O)=CC[C@H]2c2ccc(Cl)cc2)cc1	nt	1.6	i	i	i	nt
Nc1ccc(-c2cc(-c3ccc(N)cc3)nc(-c3ccccc3)n2)cc1	i	i	i	i	25	i
CC(/C=C/c1ccccc1F)=N\NC(=O)c1cccc(F)c1	i	i	i	i	22	i
CN(C)C(=O)C[C@@H]1C[C@@H]2c3cc(NC(=O)Nc4ccccc4F)ccc3O[C@@H]2[C@H](CO)O1	nt	i	nt	nt	nt	nt
O=C(Nc1ccccc1C(=O)O)c1cccc(S(=O)(=O)Nc2ccc(Br)cc2)c1	i	i	i	i	12	i
CN(C(=O)COC(=O)COc1ccc2c(c1)CCC2)c1c(N)n(Cc2ccccc2)c(=O)[nH]c1=O	nt	i	i	i	18	nt
C[C@H](CO)N1C[C@H](C)[C@@H](CN(C)S(C)(=O)=O)Oc2c(NC(=O)Nc3ccc(F)cc3)cccc2C1=O	nt	i	nt	nt	nt	nt
CNC(=S)N/N=C/c1c(C)nn(-c2ccccc2)c1Cl	i	nt	i	i	i	i
COc1ccc(NC(=O)N(C)C[C@H]2Oc3c(NC(=O)c4cc(C)nn4C)cccc3C(=O)N([C@H](C)CO)C[C@@H]2C)cc1	nt	i	nt	nt	nt	nt
COc1ccc(NC(=O)c2cccc(OS(=O)(=O)N(C)C)c2)cc1	i	i	i	i	12	i
NC(=O)c1cc(C(=O)c2ccccc2Cl)c[nH]1	i	43	i	i	i	i
N#C[C@@H]1[C@@H](c2ccccc2-c2cccc(F)c2)[C@H](CO)N1C(=O)C1CCCCC1	nt	i	nt	nt	nt	nt
CCCC(=O)N1CCC2(CC1)CN(C(=O)c1ccc(F)cc1)[C@@H](CO)c1[nH]c3cc(OC)ccc3c12	nt	i	nt	nt	nt	nt
Cc1ccc(NC(=O)C(C)OC(=O)c2ccc(NS(=O)(=O)c3ccc(F)c(F)c3)cc2)cc1 (stereo unspecified)	i	nt	i	i	28.1	i
O=C(C[C@@H]1C=C[C@H](NC(=O)C2CC2)[C@@H](CO)O1)NCc1ccncc1	nt	i	nt	nt	nt	nt
C[C@@H]1CN([C@H](C)CO)S(=O)(=O)c2ccc(-c3cccnc3)cc2O[C@H]1CN(C)C(=O)C1CCCCC1	nt	i	nt	nt	nt	nt
Cc1ccccc1NC(=O)COc1ccccc1C	i	i	i	i	i	i
Cc1[nH]nc(SCC(=O)Nc2cccc(O)c2)c1[N+](=O)[O-]	i	nt	i	i	22	i
O=C(CSc1ccc(-c2ccc(Cl)cc2)nn1)Nc1ccc2c(c1)OCCO2	i	i	i	i	12	i
C[C@@H]1CN([C@H](C)CO)C(=O)Cc2cc(NC(=O)Cc3ccccc3)ccc2O[C@@H]1CN(C)C(=O)Nc1ccc(F)cc1	nt	i	nt	nt	nt	nt
O=[N+]([O-])c1ccc(N/N=C/c2c[nH]c3ccccc23)c(S(=O)(=O)Nc2ccc(Cl)cc2)c1	i	nt	i	i	513.2	i
O=C(NC1CC1)c1ccc(NS(=O)(=O)c2ccc(F)cc2)cc1	nt	i	i	i	27	nt
O=C(CSc1nc2nc(-c3cccs3)cc(C(F)(F)F)c2c(=O)[nH]1)Nc1ccc(F)c(F)c1	i	i	i	i	35	i
O=C(O)c1ccc(CSc2nc(-c3ccccc3)cc(C(F)(F)F)n2)cc1	i	nt	i	i	i	i
SMILES	HCV NS3 hel inh	FGF22 binding	EBNA-1 inh	ZTA DNA inh	NR3A LBD binder	DNA FID counter
CCCNC(=O)N1[C@@H]2CN(C(=O)Nc3ccc(F)cc3)c3ccccc3[C@@H]2[C@@H]1CO	nt	i	nt	nt	nt	nt
COc1cccc(C(=O)Nc2ccc3c(c2)C(=O)N(C)C[C@H](OC)[C@@H](C)CN[C@H](C)CO3)c1	nt	i	nt	nt	nt	nt
COc1ccccc1N(Cc1cc(=O)[nH]c2ccccc12)C(=O)c1cccc([N+](=O)[O-])c1	i	43	i	i	i	i
CC(=O)Nc1ccc(C=NNc2ccc([N+](=O)[O-])cn2)cc1	nt	i	nt	nt	24	nt
COc1cccc(C(=O)NCC2(c3ccc(OC)c(OC)c3)CCCC2)c1	i	i	i	i	i	i
Cc1ccccc1CC1(CO)CCCN(Cc2c(C)nn(C)c2Cl)C1 (stereo unspecified)	i	44	i	i	i	i

Screening data: PubChem, several laboratories
